Here are results for 2 compounds from ChEMBL document CHEMBL4014341, “Discovery of a Human Neuromedin U Receptor 1-Selective Hexapeptide Agonist with Enhanced Serum Stability” (J Med Chem, 2017).

The structures appear in SMILES notation. Activity calls are given as the source filed them. The rule behind the calls is not given here. Square brackets hold non-standard residues; d marks the D form. Peptide text beside a SMILES is read from it. * marks the point of attachment. Phe(4-F) = N[C@@H](Cc1ccc(F)cc1)C(=O)O; Acetyl(2-thienyl) = O=C(Cc1cccs1)*

Series [1] can be described thus: MRT in Wistar rat at 1 mg, iv by LC/MS analysis. Type of series: ADME, organism-based. To be noted: in vivo.
Series [2] in a line: Clearance in Wistar rat at 1 mg, iv up to 240 mins by LC/MS analysis. Type of series: ADME, organism-based. To be noted: in vivo.
The nature of series [3]: AUC in Wistar rat at 1 mg, iv up to 240 mins by LC/MS analysis. On the set-up: dose 1 mg, time < 4 hr, route intravenous. Type of series: ADME, organism-based. To be noted: in vivo.
The target of series [4] is Neuromedin-U receptor 2 (Homo sapiens) (UniProt Q9GZQ4). Description: Agonist activity at human NMUR2 expressed in CHO cells assessed as induction of Ca2+ flux at 0.1 to 10 nM after 18 hrs by Fluo-4 AM dye based FLIPR assay relative to NMU. Type of series: functional, cell-based. Put shortly: (§1)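 Human NMUR1 or NMUR2 stably expressed in CHO cells was assayed by Fluo-4 AM (4 μM, 40 min) FLIPR calcium flux, with cells seeded 18 h before. Peptides were tested at single concentrations of 0.1, 10 or 100 nM. Maximal response is expressed as % of hNMU at 1000 nM (=100%).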
Neuromedin-U receptor 2 (Homo sapiens), sequence (Q9GZQ4 whole entry): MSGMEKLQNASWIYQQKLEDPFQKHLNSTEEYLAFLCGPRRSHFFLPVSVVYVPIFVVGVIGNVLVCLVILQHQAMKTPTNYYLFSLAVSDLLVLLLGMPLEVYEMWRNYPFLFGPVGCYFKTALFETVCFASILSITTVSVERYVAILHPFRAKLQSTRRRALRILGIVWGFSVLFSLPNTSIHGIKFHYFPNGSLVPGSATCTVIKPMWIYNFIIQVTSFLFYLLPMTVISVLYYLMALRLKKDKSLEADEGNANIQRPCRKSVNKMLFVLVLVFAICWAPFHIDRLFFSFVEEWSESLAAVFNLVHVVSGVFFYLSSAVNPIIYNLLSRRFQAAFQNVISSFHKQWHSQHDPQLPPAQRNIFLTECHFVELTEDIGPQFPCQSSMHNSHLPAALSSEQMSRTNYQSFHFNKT
In general terms: Calcium flux is commonly read through the fluorescence of an indicator in the cells.

Series [5] has as its target T1, Neuromedin-U receptor 1 (Homo sapiens) (UniProt Q9HB89).
T1 sequence (whole entry): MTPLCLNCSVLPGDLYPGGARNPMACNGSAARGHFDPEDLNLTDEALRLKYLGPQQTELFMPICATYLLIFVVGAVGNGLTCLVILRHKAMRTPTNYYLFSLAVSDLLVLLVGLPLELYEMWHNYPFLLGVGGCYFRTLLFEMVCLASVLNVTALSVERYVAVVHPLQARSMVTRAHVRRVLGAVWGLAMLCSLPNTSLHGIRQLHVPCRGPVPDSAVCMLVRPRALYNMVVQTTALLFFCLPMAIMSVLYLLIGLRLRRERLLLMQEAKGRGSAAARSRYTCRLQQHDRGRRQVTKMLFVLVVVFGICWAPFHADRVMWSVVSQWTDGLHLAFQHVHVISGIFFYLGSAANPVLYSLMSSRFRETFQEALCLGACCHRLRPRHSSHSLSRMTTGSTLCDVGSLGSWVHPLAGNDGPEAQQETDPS
Nature of the series: Agonist activity at human NMUR1 expressed in CHO cells assessed as induction of Ca2+ flux at 0.1 to 10 nM after 18 hrs by Fluo-4 AM dye based FLIPR assay relative to NMU. It counts as functional, cell-based. The method in brief: as §1

A further series has as its target T2, Neuromedin-U receptor 1 (Homo sapiens, UniProt Q9HB89).
T2 sequence (Q9HB89 whole entry): T1 sequence (whole entry)
Description: Agonist activity at human NMUR1 expressed in CHO cells assessed as induction of Ca2+ flux after 18 hrs by Fluo-4 AM dye based FLIPR assay. It counts as functional, cell-based. Put shortly:
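CHO cells stably expressing human NMUR1 or NMUR2 were seeded at 2.0 × 10^4/well. After 18 h they were loaded 40 min with 4 μM Fluo-4 AM in HBSS/10 mM HEPES/2.5 mM probenecid pH 7.4 with 1% FCS, then washed. Peptides in buffer with 0.05% BSA/0.001% Triton X-100 were tested at 10−12−10−6 M in triplicate. Calcium flux was read by FLIPR from the maximal value, and EC50 was obtained by curve fitting.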

With `N=C(N)NCCC[C@H](NC(=O)[C@@H]1CCCN1C(=O)[C@H](CCCNC(=N)N)NC(=O)[C@H](Cc1ccc(F)cc1)NC(=O)[C@H](Cc1c[nH]c2ccccc12)NC(=O)Cc1cccs1)C(=O)N[C@@H](CC(N)=O)C(N)=O` ({Acetyl(2-thienyl)}-W[Phe(4-F)]RPRN-NH2), the MRT in series [1] was 11.5 min. The same compound returned a clearance in series [2] of 3.19 mL/min. The same compound gave an AUC at 4 h in series [3] of 5300 ng·h/mL. Further, the result in series [4] and in series [5] was Active.
Regarding `CC(C)C[C@H](NC(=O)[C@H](Cc1ccccc1)NC(=O)[C@H](Cc1ccc(O)cc1)NC(=O)CNC(=O)[C@H](CCCNC(=N)N)NC(=O)[C@H](CO)NC(=O)[C@H](CCC(N)=O)NC(=O)[C@H](CO)NC(=O)[C@H](C)NC(=O)[C@H](Cc1ccccc1)NC(=O)[C@@H]1CCCN1C(=O)[C@H](CO)NC(=O)[C@H](CCC(N)=O)NC(=O)[C@H](Cc1ccccc1)NC(=O)[C@H](CCC(=O)O)NC(=O)[C@H](CCC(=O)O)NC(=O)[C@H](CC(=O)O)NC(=O)[C@@H](NC(=O)[C@H](CCCNC(=N)N)NC(=O)[C@@H](N)Cc1ccccc1)C(C)C)C(=O)N[C@@H](Cc1ccccc1)C(=O)N[C@@H](CCCNC(=N)N)C(=O)N1CCC[C@H]1C(=O)N[C@@H](CCCNC(=N)N)C(=O)N[C@@H](CC(N)=O)C(N)=O` (H-FRVDEEFQSPFASQSRGYFLFRPRN-NH2), on Neuromedin-U receptor 1, the EC50 was found to be 0.17 nM.

Usually MRT stands for the average time that molecules of a dose stay in the body. As usually defined, the clearance is a measure of how efficiently the substance is removed, as volume per time. Read a low clearance as inefficient removal. The term AUC denotes the area under the concentration-time curve, a measure of exposure. As usually defined, the EC50 is the concentration at which the effect is half-maximal.
